Only some compounds are listed: those with a hit (about 1.5% of all), similar ones and a draw of the others.
bCat nuc transl: beta-catenin nuclear translocation modulation | HeLa beta-catenin nuclear translocation, immunofluorescence imaging | nuclear translocation activity, % at 5 µM | 190,000 compounds, 0.3% hits | AID 1665;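 active = nuclear translocation activity above 50% at 5 µM, with a well cell count of 50 or more; inconclusive = wells under 50 cells across six images, flagged as toxic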;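 note: per-cell ratio of nuclear to cytoplasmic median beta-catenin stain intensity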
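assay system = human HeLa cells, endogenous beta-catenin | times = compound treatment 24 h, 37°C, 5% CO2 | detection = Anti-beta-catenin immunofluorescence on PFA-fixed, Triton-permeabilized cells, DAPI nuclei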
MT stabilizer: stabilizes microtubules in HeLa cells; AID 2205; HeLa tubulin immunostaining HCS, 24 h; share of cells brighter than vehicle mean+2SD; % tubulin-high responders, % at 10 µM; 200,000 compounds, 0.83% hits;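 active = plate Z-score above 3 for both tubulin-high and condensed-nucleus cell shares, with cell loss under 80%, at 10 µM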;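 note: anti alpha tubulin signal scored within the nucleus-defined area of each cell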
Rad51 HR inh: blocks human Rad51 in homologous recombination; Q06609; hRad51 DNA strand exchange, fluorescence dequenching; inhibition, % at 10 µM; 200,000 compounds, 0.085% hits;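 active = inhibition above 40% at the single screening dose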
Target sequence (Q06609 whole entry, looked up): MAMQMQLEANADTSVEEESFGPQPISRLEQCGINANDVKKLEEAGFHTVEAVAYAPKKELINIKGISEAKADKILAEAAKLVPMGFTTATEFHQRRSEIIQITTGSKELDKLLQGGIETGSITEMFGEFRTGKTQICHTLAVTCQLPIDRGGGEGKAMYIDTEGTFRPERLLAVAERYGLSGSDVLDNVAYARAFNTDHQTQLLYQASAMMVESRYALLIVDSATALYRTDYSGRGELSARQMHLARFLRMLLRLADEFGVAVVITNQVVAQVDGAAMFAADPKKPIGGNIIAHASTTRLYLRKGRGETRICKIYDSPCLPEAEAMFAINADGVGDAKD
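Read-out basis: percent inhibition relative to plate controls and blanks / Assay system: human Rad51 nucleoprotein filaments preassembled on unlabelled ssDNA / Timing: filaments 15 min 37 °C, then compound 30 min / Control set: per-plate controls and blanks / Technique: fluorescence dequenching at 485/520 nm / Compound: 10 µM final, single point / Also added: Fluorescein- and BHQ1-tagged 47-mer duplex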
Dynein transport: blocks dynein driven cargo transport along microtubules; z-score, hits read low; 3617.4 mouse cells, GR-EGFP nuclear translocation imaging; test concentration mostly 20 µM; stimulated with dexamethasone, 1 µM; active compounds read low; 220,000 compounds, 0.47% hits;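 active = plate z-score of nuclear minus cytoplasmic receptor signal below a set negative limit, without overly bright fluorescence or cell loss, cut at about -3.5 in these data, passing the limit was not always enough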;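 note: z-score of nuclear minus cytoplasmic ring GR-EGFP intensity difference per well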
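Buffer or medium: Induction medium lacking tetracycline, stripped serum | Also added: Dexamethasone agonist, 1.0 µM final, for 30 min | Timing: 48 h induction, 1 h compound, 30 min dex at 37 °C | Detection: Formaldehyde fixation, Hoechst nuclear stain, 10x automated fluorescence imaging | Measure: Nuclear versus cytoplasmic GR-EGFP signal, averaged per well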
Tb hexokinase: T. brucei hexokinase 1 inhibition; 220,000 compounds, 0.11% hits; recombinant TbHK1, G6PDH-coupled NADH A340; inhibition, % at 10 µM;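 active = inhibition of 50% or more in the single-dose primary screen; inactive = inhibition below 50%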
Dynein inh conf: dynein cargo transport inhibition, confirmation. calls only at 20 µM. shares compounds with Dynein transport. 1,000 compounds, 69% hits. 3617.4 GR-EGFP nuclear translocation imaging, dexamethasone-induced. AID 463116;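 active = inhibition of receptor movement into the nucleus at or above a set limit in both runs, with normal cell brightness and cell count; inconclusive = limit reached in only one run, brightness and count normal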;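 note: dexamethasone at 1 µM final in well for 30 min; nuclear minus cytoplasmic GR-EGFP mean intensity difference in channel 2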
Numbers stand for hits.

Results for Cc1cc(C(=O)CCl)c(C)n1CCc1ccc(Cl)cc1 ?
bCat nuc transl: inactive; MT stabilizer: inactive; Dynein transport: -6.3; Tb hexokinase: inactive; Dynein inh conf: active

How did Cc1cccc(C)c1OCc1n[nH]c(=S)n1N do in these assays?
bCat nuc transl: inactive; MT stabilizer: inactive; Rad51 HR inh: inactive; Dynein transport: inactive; Tb hexokinase: inactive

Results for N#CC(C#N)=C1C=C2C=C(N3CCCCCC3)CCC2CC1 (stereo unspecified) ?
bCat nuc transl: inactive; MT stabilizer: inactive; Rad51 HR inh: inactive; Dynein transport: -3.7; Tb hexokinase: inactive; Dynein inh conf: active

How did CC(C)CCN1C(=O)c2ccccc2C1C(=O)NCc1cccnc1 (stereo unspecified) do in these assays?
MT stabilizer: inactive; Rad51 HR inh: inactive; Dynein transport: inactive; Tb hexokinase: inactive

How did CN1C(=S)N(c2cccnc2)C(=O)/C1=C\c1ccc(C(C)(C)C)cc1 do in these assays?
bCat nuc transl: inactive; MT stabilizer: inactive; Rad51 HR inh: inactive; Dynein transport: -3.7; Tb hexokinase: inactive; Dynein inh conf: inconclusive

Results for Cc1cc(Sc2ncnc(N)c2[N+](=O)[O-])ncn1 ?
bCat nuc transl: inactive; MT stabilizer: inactive; Rad51 HR inh: inactive; Dynein transport: -5.7; Tb hexokinase: inactive; Dynein inh conf: active

What do the screens show for `CC1=NN(c2cccc(C(=O)O)c2)C(=O)/C1=C\C=C/c1ccccc1`?
bCat nuc transl: inactive; MT stabilizer: inactive; Rad51 HR inh: inactive; Dynein transport: -5.6; Tb hexokinase: inactive; Dynein inh conf: active

How did CC1=NOC(=O)/C1=C\c1ccc(-c2ccccc2Br)o1 do in these assays?
bCat nuc transl: inactive; MT stabilizer: inactive; Rad51 HR inh: inactive; Dynein transport: -3.67; Tb hexokinase: inactive; Dynein inh conf: active

What do the screens show for `Cc1cccc(Oc2ccc(NC(=O)c3ccccc3C(=O)O)cc2)c1`?
bCat nuc transl: inactive; Rad51 HR inh: inactive; Dynein transport: inactive; Tb hexokinase: inactive

Results for O=C(c1ccc(N2CCCCCC2)c([N+](=O)[O-])c1)N1CCc2ccccc21 ?
bCat nuc transl: inactive; MT stabilizer: inactive; Rad51 HR inh: inactive; Dynein transport: inactive; Tb hexokinase: inactive

What do the screens show for `Cc1cc(-c2nnc3n2N=C(c2ccc(-c4ccccc4)cc2)CS3)n[nH]1`?
bCat nuc transl: inactive; MT stabilizer: inactive; Rad51 HR inh: inactive; Dynein transport: inactive; Tb hexokinase: inactive

What do the screens show for `O=C(O)c1cc([N+](=O)[O-])ccc1N1CCCCC1`?
bCat nuc transl: inactive; MT stabilizer: inactive; Rad51 HR inh: inactive; Dynein transport: inactive; Tb hexokinase: inactive

Results for COc1cc(N2C(=O)C=CC2=O)c(OC)cc1Cl ?
bCat nuc transl: inactive; Rad51 HR inh: inactive; Dynein transport: -5.1; Tb hexokinase: inactive; Dynein inh conf: active

Results for O=C(Nc1ccc(Cl)cc1)/C(=C/c1cccc(O)c1)c1nc2ccccc2s1 ?
bCat nuc transl: inactive; MT stabilizer: inactive; Rad51 HR inh: inactive; Dynein transport: -6; Tb hexokinase: inactive; Dynein inh conf: active

Results for O=C(/C=C/c1ccccc1)Nc1ccc(NC(=O)c2cccs2)cc1 ?
bCat nuc transl: inactive; Rad51 HR inh: inactive; Dynein transport: inactive; Tb hexokinase: inactive

How did COc1cccc(/C=C/C(=O)c2ccc(C)c([N+](=O)[O-])c2)c1 do in these assays?
MT stabilizer: inactive; Rad51 HR inh: inactive; Dynein transport: -4.03; Tb hexokinase: inactive; Dynein inh conf: active

Results for CC(=O)NNc1ncnc2ccccc12 ?
bCat nuc transl: inactive; MT stabilizer: inactive; Rad51 HR inh: inactive; Dynein transport: inactive; Tb hexokinase: inactive

Results for COCC(=O)Nc1sc2c(c1C(=O)OC)CCCC2 ?
bCat nuc transl: inactive; MT stabilizer: inactive; Rad51 HR inh: inactive; Dynein transport: inactive; Tb hexokinase: inactive

How did c1ccc(N/N=C(\Cc2nc3ccccc3[nH]2)c2ccccc2)cc1 do in these assays?
MT stabilizer: inactive; Rad51 HR inh: inactive; Dynein transport: inactive; Tb hexokinase: inactive

What do the screens show for `Cc1ccc(-c2ccc(C(=O)O)c(C)n2)cc1`?
bCat nuc transl: inactive; MT stabilizer: inactive; Rad51 HR inh: inactive; Dynein transport: inactive; Tb hexokinase: inactive

Assay outcomes from PubChem.
